Assay: Toxicity liver stage against HepG2, at 10uM
Type: cell-based
Design: test concentration 10 uM, cell line HepG2-A16-CD81EGFP
Conditions: human, HepG2-A16-CD81EGFP cells; read-out: INHIBITION
In short: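 Uninfected HepG2-A16-CD81EGFP cells, 3 × 10^3 per well, 1536-well, plated on prespotted compound at 10 μM final, parasite-free screening media added to match infected plates; puromycin 10 μM positive, DMSO 0.5% negative; run in parallel with 48 h PbLuc assay at 37 °C, 5% CO2; viability by CellTiter-Glo luminescence, normalized to controls.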

COc1ccc2[nH]cc(C(=O)CNc3nc(C)cs3)c2c1 gave a cytotoxicity at 10 µM of 6.04%.
For Cn1cc(S(=O)(=O)N(CC(F)(F)F)C2CC2)cc1C(N)=O, the cytotoxicity at 10 µM was -5.02%.
Work on O=C(c1ccc(N2CCCCCC2)nn1)N1CCc2ccccc21 yielded a cytotoxicity at 10 µM of -8.04%.
CC(=O)N1N=C(c2ccccc2)OC1C(=O)NCCc1ccc(O)cc1 (configuration not stated) gave a cytotoxicity at 10 µM of -4%.
Compound CSCC[C@@H](CO)NC(=O)c1sc(-c2ccc(Cl)cc2)nc1C has a cytotoxicity at 10 µM of 6.45%.
Work on CC(C)CCNc1nc(C(=O)NC2CC2)cs1 yielded a cytotoxicity at 10 µM of 0.461%.
In the case of Cn1cccc1C(O)CNS(=O)(=O)c1ccccc1Br (configuration not stated), the cytotoxicity at 10 µM is reported as -11.1%.
CC(=O)N1CC2(CCN(S(=O)(=O)N(C)C)CC2)C2(CCNC2=O)C1 (configuration not stated) showed a cytotoxicity at 10 µM of -6.9%.
In the case of CN(C)C(=O)CCC(=O)N1CCC2(CC1)COC2, the cytotoxicity at 10 µM is reported as 2.05%.
Work on CN1CC2(CCN(Cc3cccnc3)CC2)c2cc(F)ccc21 yielded a cytotoxicity at 10 µM of 14%.
Work on CO[C@H]1CN(C(=O)c2ccc[nH]2)[C@@H]2COC[C@H]12 yielded a cytotoxicity at 10 µM of -6.04%.
CC(C)Nc1nc(N2CCCC2)nc2c1CN(S(C)(=O)=O)CC2 gave a cytotoxicity at 10 µM of 2.69%.
For N#Cc1cccc(CN2CCn3cc(CNC(=O)C4CCC4)nc3C2)c1, the cytotoxicity at 10 µM was 14%.
With c1ccc2c(c1)COC1(CCCCC1)N2 the cytotoxicity at 10 µM was -11.1%.
In the case of O=C(NCCn1ccc(-c2ccccn2)n1)C1CC1, the cytotoxicity at 10 µM is reported as 7.49%.
With Cc1nc(N2CCCC2)ncc1-c1cc(O)nc(NCC2CCCO2)n1 (configuration not stated) the cytotoxicity at 10 µM was 0.723%.
With CS(=O)(=O)N1CCC(Cc2cnc(Br)cn2)C1 (configuration not stated) the cytotoxicity at 10 µM was 14.5%.
Work on CC(C)CC(=O)N1C[C@H]2CCCN(S(=O)(=O)c3ccc(Cl)s3)[C@H]2C1 yielded a cytotoxicity at 10 µM of -1.63%.
For COCCN1CCCC(Cc2cnc(-c3c(C)nn(C)c3C)cn2)C1 (configuration not stated), the cytotoxicity at 10 µM was -2.56%.
With COc1ccccc1CC(=O)NC(C)c1nc2cccnc2n1C(C)C (configuration not stated) the cytotoxicity at 10 µM was -43.8%.
For Cc1cnc(-c2nc(NC3CCCC3)ncc2-c2onc(C)c2C)cn1, the cytotoxicity at 10 µM was -32.5%.
Work on Cc1[nH]c2ccc(C(=O)N3C[C@@H](O)[C@H](N4CCOCC4)C3)cc2c1C yielded a cytotoxicity at 10 µM of -21.3%.
Compound CCCC(=O)N1CCC([C@@H]2C[C@H](C(F)(F)F)n3nc(C)cc3N2)CC1 has a cytotoxicity at 10 µM of -16.1%.
Work on COc1ccccc1C1=NOC(CC2(C(=O)NC(C)C)CCOCC2)C1 (configuration not stated) yielded a cytotoxicity at 10 µM of -20.4%.
With CC(=O)N1CCc2nc(C3CCN(C(=O)c4ccccc4)C3)ncc2C1 (configuration not stated) the cytotoxicity at 10 µM was -4.76%.
Cc1c(C(=O)N2CCOCC2)nnn1-c1ccc2ncccc2c1 showed a cytotoxicity at 10 µM of -4.87%.
CC(C#N)CNC(=O)Nc1ccc(-c2cc[nH]n2)cc1 (configuration not stated) showed a cytotoxicity at 10 µM of -3.27%.
In the case of COC(=O)C(C)(C)NC(=O)c1scnc1Cl, the cytotoxicity at 10 µM is reported as -2.31%.
CCc1nnc(SC2CCN(c3ccccc3F)C2=O)n1C (configuration not stated) gave a cytotoxicity at 10 µM of 1.77%.
In the case of Cc1cc(N(C)C)nc(N2CCCC2c2ccccn2)n1 (configuration not stated), the cytotoxicity at 10 µM is reported as 3.16%.
Cn1cc(CCCN2CCCC(c3cc(C(F)(F)F)[nH]n3)C2)cn1 (configuration not stated) showed a cytotoxicity at 10 µM of -2.59%.
With CCCS(=O)(=O)CC(=O)Nc1ccsc1 the cytotoxicity at 10 µM was -5.61%.
With Cc1ccc(CNC(=O)NCC(=O)N2CCCC2)c(N2CCCC2)c1 the cytotoxicity at 10 µM was 5.84%.
Clc1ccc(OCCNC2(c3ccc(Br)cc3)CCOCC2)cc1 gave a cytotoxicity at 10 µM of 2.67%.
For COc1ncccc1CNC(=O)c1cc(F)cc(Br)c1, the cytotoxicity at 10 µM was -0.872%.
Work on Cc1nnc(NCC(c2cccs2)N2CCCC2)c(C#N)c1C (configuration not stated) yielded a cytotoxicity at 10 µM of -4.94%.
In the case of COc1c(CNCc2ccc(Cn3cccn3)cc2)c(C)nn1C, the cytotoxicity at 10 µM is reported as 35.5%.
In the case of N#Cc1ccccc1N1CCN(CCC(=O)N2CCOCC2)CC1, the cytotoxicity at 10 µM is reported as 10%.
For COC(=O)C1CN(CC(=O)Nc2cc(F)ccc2F)c2ccccc21 (configuration not stated), the cytotoxicity at 10 µM was 8.32%.
For O=C(c1ccc(Cl)c(Cl)c1)N1CCCCC1C1OCCO1 (configuration not stated), the cytotoxicity at 10 µM was 9.25%.
With CCn1c(C)nnc1CN(C)C1CCN(Cc2ccccn2)C1 (configuration not stated) the cytotoxicity at 10 µM was 1.8%.
With Cc1ccc(C)c(OC2CCN(C(=O)NCC(=O)N3CCCC3)CC2)c1 the cytotoxicity at 10 µM was -5.75%.
In the case of CC(C)CNC(=O)CNC(=O)Nc1cccc(Cl)c1-n1cccn1, the cytotoxicity at 10 µM is reported as -2.45%.
For O=c1[nH]nc(CNc2ncc(Cl)cn2)[nH]1, the cytotoxicity at 10 µM was -5.98%.
CN(CC(=O)NC(C)(C)C)C(=O)C1CC(c2cccc(F)c2)=NO1 (configuration not stated) showed a cytotoxicity at 10 µM of 19.5%.
Work on Cc1noc(CNc2ccc(OC(F)F)cc2OC(F)F)n1 yielded a cytotoxicity at 10 µM of 1.85%.
Cc1nc(CNC(=O)Nc2ccc3c(c2)CCCC(=O)N3)sc1C gave a cytotoxicity at 10 µM of 5.06%.
Work on CN1CCN(c2ccc(NC(=O)c3cccs3)c(C(F)(F)F)c2)CC1 yielded a cytotoxicity at 10 µM of 3.94%.
CCc1noc(CNc2ccc(F)cc2OCC2CC2)n1 showed a cytotoxicity at 10 µM of -7.21%.
For Cc1nc2n(n1)CC(Nc1cc(C(F)(F)F)nc3ncnn13)CC2 (configuration not stated), the cytotoxicity at 10 µM was -1.27%.
Compound Cc1nc(CN2CCO[C@@H]3CN(C(=O)CC4CC4)CC[C@@H]3C2)cs1 has a cytotoxicity at 10 µM of 3.79%.
Work on O=C1CCC2(CCNCC2)CN1CCCOc1cccnc1 yielded a cytotoxicity at 10 µM of -13.2%.
Cn1ccnc1CNc1nccc(-c2ncnn2C)n1 gave a cytotoxicity at 10 µM of -6.47%.
For O=C(CCN1CCCCO1)N1CCC(CO)(CCc2ccccc2)CC1, the cytotoxicity at 10 µM was 9.71%.
Compound Cc1ccc([C@H]2CN(C(=O)C3CCC3)C[C@@H]2N)o1 has a cytotoxicity at 10 µM of 7.95%.
For COc1cc2[nH]c(=O)c(CN3CCCC(CO)C3)cc2c(OC)c1OC (configuration not stated), the cytotoxicity at 10 µM was -11.7%.
Compound CN1CSC[C@H]1C(=O)N1CCC(CCc2ccccc2)CC1 has a cytotoxicity at 10 µM of 3.23%.
Cc1ccccc1-n1cc(-c2ccnc(N3CCCC(CN)C3)n2)cn1 (configuration not stated) gave a cytotoxicity at 10 µM of 1.34%.
CCn1nc(C(C)C)cc1C(=O)N1CC(OCc2ccccc2F)C1 showed a cytotoxicity at 10 µM of -4.62%.
Compound CSc1cccc(CNC(=O)C2CC(=O)N(CCN(C)C)C2)c1 (configuration not stated) has a cytotoxicity at 10 µM of -4.15%.
For CC(C)c1nc(C2CCCN(C(=O)CCCn3cccn3)C2)no1 (configuration not stated), the cytotoxicity at 10 µM was -1.36%.
With Cc1nc(CN(C)C2CCN(Cc3cnc(C)s3)C2)no1 (configuration not stated) the cytotoxicity at 10 µM was -4.8%.
CC(NC(=O)CCc1cccs1)c1nnc2n1CCCCC2 (configuration not stated) showed a cytotoxicity at 10 µM of -7.59%.
Work on CC(C)c1noc(CN2CCN(C(=O)c3ccncc3F)CC2)n1 yielded a cytotoxicity at 10 µM of -10.9%.
Compound Cc1noc(C(C)N2CCN(CCN3CCCC3=O)CC2)n1 (configuration not stated) has a cytotoxicity at 10 µM of -13.4%.
In the case of Cc1cccc(-c2noc(CN3CCOCC3C)n2)c1 (configuration not stated), the cytotoxicity at 10 µM is reported as -11.9%.
With O=C(c1ccc(N2CCCC2)nc1)N1CCCC(n2cncn2)C1 (configuration not stated) the cytotoxicity at 10 µM was -5.22%.
In the case of CC(C)(C)c1noc(CCCC(=O)NCC2CCS(=O)(=O)C2)n1 (configuration not stated), the cytotoxicity at 10 µM is reported as -15.4%.
CC(Cn1cccn1)NCc1csc(-c2ncccn2)n1 (configuration not stated) gave a cytotoxicity at 10 µM of -14.7%.
For Fc1ccccc1OCCN1CCCCC1Cn1cncn1 (configuration not stated), the cytotoxicity at 10 µM was -18.9%.
Work on CCC(O)CN1CCN(C(=O)Cc2cc(C)ccc2OC)CC1 (configuration not stated) yielded a cytotoxicity at 10 µM of -30.9%.
With O=S(=O)(CCCN1CCCCC1Cn1cncn1)c1ccccc1 (configuration not stated) the cytotoxicity at 10 µM was -7.42%.
With COc1c(CNCc2cccc(C(=O)N(C)C)c2)c(C)nn1C the cytotoxicity at 10 µM was -16.9%.
O=C(COC1CCCCC1)N1CCCC(n2ccnc2)C1 (configuration not stated) showed a cytotoxicity at 10 µM of -19.7%.
Compound CC(C)CN1CCn2c(COCc3cccnc3)nnc2C1 has a cytotoxicity at 10 µM of 5.8%.
CO[C@H]1CCN(C(=O)Cc2ccsc2)[C@@H]2CN(CC3CC3)C[C@H]12 gave a cytotoxicity at 10 µM of 6.35%.
In the case of CCN1CCC12CCN(C(=O)c1ccsc1)C2 (configuration not stated), the cytotoxicity at 10 µM is reported as -148%.
In the case of O=C1[C@H]2CN(S(=O)(=O)c3ccccc3)C[C@H]2CN1Cc1cccnc1, the cytotoxicity at 10 µM is reported as -0.0837%.
COc1cc(N2C[C@H](C(=O)NCC3CC3)[C@@H]3CCO[C@@H]3C2)ncn1 showed a cytotoxicity at 10 µM of 2.87%.
COc1ccccc1CN1CC[C@]2(C[C@H](OC)CO2)C1 gave a cytotoxicity at 10 µM of -11.1%.
In the case of COCc1ncn2c1CN(C(=O)c1cccc3cccnc13)CC2, the cytotoxicity at 10 µM is reported as -19.7%.
Cc1ccc(CN2CCC3(CCC(=O)N3CC(=O)N(C)C)CC2)s1 gave a cytotoxicity at 10 µM of -2.45%.

Reference: ChEMBL document CHEMBL4513216, “Probing the Open Global Health Chemical Diversity Library for Multistage-Active Starting Points for Next-Generation Antimalarials” (ACS Infect Dis, 2020)
